Screening results deposited in PubChem BioAssay by several laboratories.
TbMetRS inhib: Trypanosoma brucei MetRS inhibition | purified T. brucei MetRS, ATP depletion, Kinase-Glo luminescence | inhibition, % at 11.9 µM | hit rate 0.4% among 360,000 | AID 624268;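 active means inhibition above a per-plate cutoff of the control wells' mean inhibition plus 3 SD, cut at about 5.5% in these data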;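 further: 0% = DMSO wells median and 100% = median of wells with control inhibitor compound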
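Test system – parasite MetRS enzyme · Reagent – substrates ATP, L-methionine and bulk Escherichia coli tRNA · Doses – 11.9 µM compound single dose, 0.9% DMSO · Times – 15 min enzyme-compound preincubation, 2 h reaction, 10 min detection, 25 °C · Signal – Kinase-Glo luminescence, ATP depletion format · Controls – DMSO-only wells as low control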
aDG glyco act: alpha-DG glycosylation activation; activation, % at 10 µM; Pro5-aDG cells, alpha-DG glycosylation AlphaScreen (IIH6); 0% Pro5, 100% B10-LARGE cell signal; AID 624168; hit rate 0.22% among 360,000;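 active means activation of at least 8% versus controls, or a plate z-score of at least 8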;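 further: Pro5 are CHO cells carrying HIG-tagged alpha-DG that lacks glycosylation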
NTR1 agonist: agonists of human neurotensin receptor NTR1 | NTR1-U2OS beta-arrestin-GFP spot imaging, agonist mode | activation, % at 20 µM | hit rate 0.17% among 330,000;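 active means activation at or above 40% of the spot to cytoplasm intensity ratio, with at least 20 cells analyzed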;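 further: 0% = DMSO without peptide and 100% = 100 nM NTR1 peptide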
H9c2 TAG inh: inhibitors of triacylglycerol accumulation; H9c2 cells, Nile Red lipid (TAG) fluorescence; cells loaded with 200 µM oleic acid; inhibition, % at 12.5 µM; hit rate 0.66% among 230,000;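 active means pattern-corrected inhibition of lipid staining of at least 50% with the nuclear-stain viability signal not falling by more than 50%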;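 further: 0% = DMSO wells and 100% = triacsin C control wells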
MC4R ag barr: activates human MC4R beta-arrestin recruitment; P32245; U2OS MC4R beta-arrestin complementation, luminescence; percent of melanotan II response, DMSO zero; activation, % at 8.9 µM; hit rate 0.98% among 360,000; AID 540308;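 active means activation above a per-plate cutoff, the mean activation of sample wells on that plate plus 3 SD, cut at about 8% in these data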
Target sequence (P32245 whole entry, looked up): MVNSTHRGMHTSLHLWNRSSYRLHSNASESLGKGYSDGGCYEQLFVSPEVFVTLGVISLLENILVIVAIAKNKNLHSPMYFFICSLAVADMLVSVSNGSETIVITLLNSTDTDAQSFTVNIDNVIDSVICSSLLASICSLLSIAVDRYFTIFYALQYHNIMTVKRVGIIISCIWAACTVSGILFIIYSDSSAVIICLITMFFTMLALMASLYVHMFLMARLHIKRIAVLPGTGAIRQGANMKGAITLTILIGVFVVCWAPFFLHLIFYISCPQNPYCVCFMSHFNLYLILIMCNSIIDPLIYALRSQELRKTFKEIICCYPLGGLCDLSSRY
MC4R antag cAMP: blocks human MC4R cAMP signaling; P32245; MC4R-expressing cells, MTII-stimulated cAMP, LANCE TR-FRET; inhibition, % at 6.5 µM; hit rate 0.48% among 360,000;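 active means inhibition above its plate's cutoff, the mean of tested wells on that plate plus 3 SD, cut at about 29% in these data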;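 further: 0% = Melanotan II alone and 100% = Melanotan II plus saturating MCL0020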
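Assay system: U2OS-MC4R stable cell line; Also added: Melanotan II; Technique: Eu-cAMP/anti-cAMP TR-FRET, emission 671 nm; Times: 30-min compound, 1-h challenge, 1-h detection, room temperature.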
TbMetRS confirm: confirmation of Trypanosoma brucei MetRS inhibitors; shares compounds with TbMetRS inhib; T. brucei MetRS enzyme, luminescence (ATP depletion); inhibition, % at 11.9 µM; hit rate 93% among 1,400; AID 624412; in the data active means inhibition above about 7%
Jurkat tox: counter-screen for T. brucei MetRS inhibitors: Jurkat cell cytotoxicity. shares compounds with TbMetRS inhib. Jurkat cells viability, ATP luminescence. inhibition, % at 8.3 µM. hit rate 12% among 1,400; in the data active means inhibition above about 15%;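 further: 0% = vehicle and 100% = reference inhibitor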
Tb MetRS inh FP: inhibits T. brucei methionyl tRNA synthetase in orthogonal FP test. AID 651607. shares compounds with TbMetRS inhib. hit rate 44% among 1,400. inhibition, % at 11.9 µM. purified T. brucei MetRS, fluorescence polarization; in the data active means inhibition above about 17%;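 further: 0% = vehicle wells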
Starred values were filed as active, the others as inactive. Shown are actives, neighbours in structure and some others; about 2.4% of the full set was active somewhere.

How did O=C(C(=O)N1CCN(c2ccccc2)CC1)c1c[nH]c2ccccc12 do in these assays?
TbMetRS inhib: 6.7*; aDG glyco act: 0; NTR1 agonist: 2; H9c2 TAG inh: -11; MC4R ag barr: -1; MC4R antag cAMP: -4; TbMetRS confirm: 13*; Jurkat tox: 4; Tb MetRS inh FP: 3

How did COc1ccc(-c2cc(C(=O)NCc3ccc(F)cc3)[nH]n2)c(C)c1 do in these assays?
TbMetRS inhib: 0; aDG glyco act: 0; H9c2 TAG inh: 12; MC4R ag barr: -1; MC4R antag cAMP: 2

Results for Cc1nnc(NC(=O)CSc2nnc3c(n2)[nH]c2ccc(Br)cc23)s1 ?
TbMetRS inhib: 12*; aDG glyco act: 0; NTR1 agonist: 0; MC4R ag barr: 0; MC4R antag cAMP: -4; TbMetRS confirm: 63*; Jurkat tox: 11; Tb MetRS inh FP: 54*

How did COc1ccccc1C(O)(c1ccccc1)c1ccccc1OC do in these assays?
TbMetRS inhib: 0; aDG glyco act: 0; H9c2 TAG inh: -15; MC4R ag barr: 3; MC4R antag cAMP: -1

Results for Cc1ccc(C(=O)NCCc2nc3ccccc3[nH]2)cc1[N+](=O)[O-] ?
TbMetRS inhib: 77*; aDG glyco act: 0; NTR1 agonist: 0; MC4R ag barr: -3; MC4R antag cAMP: 7; TbMetRS confirm: 78*; Jurkat tox: 20*; Tb MetRS inh FP: 59*

Results for OC(c1cccc(Cl)c1)c1ncc(-c2ccc3ccccc3c2)[nH]1 (configuration not stated) ?
TbMetRS inhib: 42*; aDG glyco act: 0; H9c2 TAG inh: 3; MC4R ag barr: 2; MC4R antag cAMP: 4; TbMetRS confirm: 74*; Jurkat tox: 8; Tb MetRS inh FP: 47*

How did Cc1cc(Cl)ccc1-c1cc2nc(NCCCN(C)C)n(C)c(=O)c2s1 do in these assays?
TbMetRS inhib: 0; aDG glyco act: 3; H9c2 TAG inh: 5; MC4R ag barr: 0; MC4R antag cAMP: 7

What do the screens show for `C=CCN1C(=O)C(Cc2ccc(OC)cc2)S/C1=N/N=C/c1ccco1` (configuration not stated)?
TbMetRS inhib: -1; aDG glyco act: 0; NTR1 agonist: 2; MC4R ag barr: 0; MC4R antag cAMP: -1

How did COCCNC(=O)c1cccc2c(-c3cccc(C(N)=O)c3)coc12 do in these assays?
TbMetRS inhib: 0; aDG glyco act: 0; H9c2 TAG inh: 4; MC4R ag barr: -1; MC4R antag cAMP: 5

What do the screens show for `O=C(Nc1ccc(Cl)cc1)N(Cc1nc2ccccc2c(=O)[nH]1)Cc1cccs1`?
TbMetRS inhib: 9.8*; aDG glyco act: 4; NTR1 agonist: 8; MC4R ag barr: -3; MC4R antag cAMP: 4; TbMetRS confirm: 38*; Jurkat tox: 3; Tb MetRS inh FP: 19*

What do the screens show for `O=C(Nc1ccncc1)c1cc(C2CCCCN2C(=O)CCc2ccccc2)on1` (configuration not stated)?
TbMetRS inhib: 0; aDG glyco act: 0; H9c2 TAG inh: -10; MC4R ag barr: -2; MC4R antag cAMP: 2

How did O=C(c1ccccc1)c1nn(-c2ccccc2)c2nnc(Cc3ccccc3)c(=O)n12 do in these assays?
TbMetRS inhib: 6.5*; aDG glyco act: 0; NTR1 agonist: 5; MC4R ag barr: 0; MC4R antag cAMP: -3; TbMetRS confirm: 16*; Jurkat tox: 15*; Tb MetRS inh FP: 6

Results for C=CCNc1ncnc2c1cnn2-c1ccc(Cl)cc1 ?
TbMetRS inhib: 0; aDG glyco act: 0; NTR1 agonist: 1; H9c2 TAG inh: -15; MC4R ag barr: -1; MC4R antag cAMP: 11
